Source: ChEMBL document CHEMBL1124196, “Etodolac, a novel antiinflammatory agent. The syntheses and biological evaluation of its metabolites” (J Med Chem, 1988)

test system: not listed separately; assay: Evaluated in vitro for its ability to inhibit prostaglandin E2 production in cultured chondrocyte cells at 12 mg/kg dose; format: functional, organism-based; settings: Rattus norvegicus

Row | IC50 [µM] | Structure (SMILES)
1 | 50 | CCc1c(O)ccc2c3c([nH]c12)C(CC)(CC(=O)O)OCC3 (stereo not drawn) [7-HYDROXYETODOLAC]

test system: not listed separately; assay: Evaluated in vitro for its ability to inhibit prostaglandin E2 production in cultured chondrocyte cells at 25 mg/kg dose; format: functional, organism-based; settings: Rattus norvegicus

Row | IC50 [µM] | Structure (SMILES)
2 | > 100 | CCc1cccc2c3c([nH]c12)C(CC)(CC(=O)O)OCC3NC(N)=O (stereo not drawn) [4-UREIDOETODOLAC]
3 | 0.185 | CCc1cccc2c3c([nH]c12)C(CC)(CC(=O)O)OCC3=O (stereo not drawn)
4 | 25 | CCc1cccc2c3c(n(C)c12)C(CC)(CC(=O)O)OCC3 (stereo not drawn)
5 | 6.5 | CCc1cc(O)cc2c3c([nH]c12)C(CC)(CC(=O)O)OCC3 (stereo not drawn) [6-HYDROXYETODOLAC]
6 | 0.025 | CCc1cccc2c3c([nH]c12)C(CC)(CC(=O)O)OCC3 (stereo not drawn) [ETODOLAC]
7 | 2 | CCC1(CC(=O)O)OCCc2c1[nH]c1c(C(C)O)cccc21 (stereo not drawn) [8-(1-HYDROXYETHYL)ETODOLAC]

test system: Rattus norvegicus; assay: Evaluated for the inhibition of adjuvant-induced hind paw edema in rats at 12 mg/kg dose; format: functional; settings: not given
How it was run: (§1)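 Male Sprague-Dawley rats (180-200 g), groups of 10; 0.1 mL Freund's complete adjuvant (0.5 mg killed, dried Mycobacterium butyricum in mineral oil) intradermally into left hindpaw. Compound or vehicle (0.5% Tween 80 in water) by gastric lavage just before FCA (day 0) and at 24 and 48 h. Paw volume by plethysmometer before FCA and on day 3; % inhibition of mean edema versus control.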

Row | Structure (SMILES) | inhibition in vivo at 12 mg/kg [%]
8 | CCc1c(O)ccc2c3c([nH]c12)C(CC)(CC(=O)O)OCC3 (stereo not drawn) [7-HYDROXYETODOLAC] | 8

test system: Rattus norvegicus; assay: Evaluated for the inhibition of adjuvant-induced hind paw edema in rats at 25 mg/kg dose; format: functional; settings: not given; how it was run: as §1

Row | Structure (SMILES) | inhibition in vivo at 25 mg/kg [%]
9 | CCc1cccc2c3c([nH]c12)C(CC)(CC(=O)O)OCC3=O (stereo not drawn) | 21
10 | CCc1cccc2c3c(n(C)c12)C(CC)(CC(=O)O)OCC3 (stereo not drawn) | 11
11 | CCc1cc(O)cc2c3c([nH]c12)C(CC)(CC(=O)O)OCC3 (stereo not drawn) [6-HYDROXYETODOLAC] | 10
12 | CCc1cccc2c3c([nH]c12)C(CC)(CC(=O)O)OCC3 (stereo not drawn) [ETODOLAC] | 65
13 | CCC1(CC(=O)O)OCCc2c1[nH]c1c(C(C)O)cccc21 (stereo not drawn) [8-(1-HYDROXYETHYL)ETODOLAC] | 14
